Data as given in BindingDB's records for doi:10.1021/jm0300274 (The University of Georgia, 2003).

System: HIV-1 (antiviral activity in human PBM cells)
Test: Anti-HIV-1 activity determined in human peripheral blood mononuclear PBM cells, expressed as EC50
Summary of the method: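 PHA-stimulated (2-3 days) human PBM cells from healthy seronegative donors were infected with HIV-1 LAI for 1 h in bulk, then placed into 10-fold serial compound dilutions. Medium contained IL-2 and DEAE-dextran. After 5 days at 37 °C, supernatant virus was pelleted and RT activity measured. EC50 was taken from the concentration-response curve by the median effect method.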

EC50 | Compound
> 100 µM | Nc1nc2c(ncn2[C@H]2CC(F)(F)[C@H](CO)O2)c(=O)[nH]1
> 100 µM | O=c1ccn([C@@H]2CC(F)(F)[C@H](CO)O2)c(=O)[nH]1
11.5 µM | Nc1ccn([C@@H]2CC(F)(F)[C@H](CO)O2)c(=O)n1
> 100 µM | Cc1cn([C@@H]2CC(F)(F)[C@H](CO)O2)c(=O)[nH]c1=O
> 100 µM | O=c1[nH]cnc2c1ncn2[C@@H]1CC(F)(F)[C@H](CO)O1
> 100 µM | O=c1ccn([C@H]2CC(F)(F)[C@H](CO)O2)c(=O)[nH]1
> 100 µM | Cc1cn([C@H]2CC(F)(F)[C@H](CO)O2)c(=O)[nH]c1=O
8.8 µM | Nc1nc(=O)n([C@@H]2CC(F)(F)[C@H](CO)O2)cc1F
> 100 µM | Nc1nc2c(ncn2[C@@H]2CC(F)(F)[C@H](CO)O2)c(=O)[nH]1
> 100 µM | Nc1ncnc2c1ncn2[C@H]1CC(F)(F)[C@H](CO)O1
> 100 µM | Nc1ccn([C@H]2CC(F)(F)[C@H](CO)O2)c(=O)n1
> 100 µM | O=c1[nH]cnc2c1ncn2[C@H]1CC(F)(F)[C@H](CO)O1
> 100 µM | Nc1ncnc2c1ncn2[C@@H]1CC(F)(F)[C@H](CO)O1
> 100 µM | Nc1nc(=O)n([C@H]2CC(F)(F)[C@H](CO)O2)cc1F
> 100 µM | Cc1cn([C@H]2C=C(F)[C@H](CO)O2)c(=O)[nH]c1=O
38.5 µM | Nc1nc2c(ncn2[C@@H]2C=C(F)[C@H](CO)O2)c(=O)[nH]1
> 100 µM | O=c1[nH]cnc2c1ncn2[C@H]1C=C(F)[C@@H](CO)O1
> 100 µM | Nc1ncnc2c1ncn2[C@@H]1C=C(F)[C@H](CO)O1
> 100 µM | Nc1ncnc2c1ncn2[C@H]1C=C(F)[C@H](CO)O1
> 100 µM | Cc1cn([C@@H]2C=C(F)[C@H](CO)O2)c(=O)[nH]c1=O
> 100 µM | Nc1nc2c(ncn2[C@H]2C=C(F)[C@H](CO)O2)c(=O)[nH]1
